What is called ΔTm is the change in melting temperature against a reference sample. In general, EC50 refers to the concentration at which the effect is half-maximal. High values mean a need for much substance, low ones an effect from little substance.

Results on 15 molecules are retold here after ChEMBL document CHEMBL1140074, “Aminoacyl-anthraquinone conjugates as telomerase inhibitors: synthesis, biophysical and biological evaluation” (J Med Chem, 2008).

For experiment [1], the species on record is Homo sapiens. Nature of the experiment: Binding affinity to human telomeric DNA sequence assessed as stabilization of G-quadruplex at 10 uM by thermal denaturation. Put shortly:
(§1)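 Fluorescence melting in a LightCycler of 0.25 µM telomeric oligonucleotide HTS (5'-FAM, 3'-methyl red) in LiP buffer (10 mM LiOH, 50 mM KCl, pH 7.4 with H3PO4). Samples were denatured at 95 °C for 5 min, then cooled and reheated at 0.5 °C/min in 1 °C steps with 2 min equilibration per step. Excitation 488 nm, emission 520 nm. ΔTm was taken relative to ligand-free DNA.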

In experiment [2] the target is Telomerase reverse transcriptase (Homo sapiens, UniProt O14746). Nature of the experiment: Inhibition of telomerase in human JR8 cells by TRAP assay. The format is cell-based. Put shortly: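 Telomerase source was a CHAPS lysate of exponentially growing JR8 cells (500 ng protein per reaction). Elongation 30 min at 30 °C, then 30 PCR cycles. Products run on 10% PAGE with phosphorimager read-out, in triplicate. Drug levels kept below those inhibiting Taq.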
Sequence of Telomerase reverse transcriptase (O14746 whole entry): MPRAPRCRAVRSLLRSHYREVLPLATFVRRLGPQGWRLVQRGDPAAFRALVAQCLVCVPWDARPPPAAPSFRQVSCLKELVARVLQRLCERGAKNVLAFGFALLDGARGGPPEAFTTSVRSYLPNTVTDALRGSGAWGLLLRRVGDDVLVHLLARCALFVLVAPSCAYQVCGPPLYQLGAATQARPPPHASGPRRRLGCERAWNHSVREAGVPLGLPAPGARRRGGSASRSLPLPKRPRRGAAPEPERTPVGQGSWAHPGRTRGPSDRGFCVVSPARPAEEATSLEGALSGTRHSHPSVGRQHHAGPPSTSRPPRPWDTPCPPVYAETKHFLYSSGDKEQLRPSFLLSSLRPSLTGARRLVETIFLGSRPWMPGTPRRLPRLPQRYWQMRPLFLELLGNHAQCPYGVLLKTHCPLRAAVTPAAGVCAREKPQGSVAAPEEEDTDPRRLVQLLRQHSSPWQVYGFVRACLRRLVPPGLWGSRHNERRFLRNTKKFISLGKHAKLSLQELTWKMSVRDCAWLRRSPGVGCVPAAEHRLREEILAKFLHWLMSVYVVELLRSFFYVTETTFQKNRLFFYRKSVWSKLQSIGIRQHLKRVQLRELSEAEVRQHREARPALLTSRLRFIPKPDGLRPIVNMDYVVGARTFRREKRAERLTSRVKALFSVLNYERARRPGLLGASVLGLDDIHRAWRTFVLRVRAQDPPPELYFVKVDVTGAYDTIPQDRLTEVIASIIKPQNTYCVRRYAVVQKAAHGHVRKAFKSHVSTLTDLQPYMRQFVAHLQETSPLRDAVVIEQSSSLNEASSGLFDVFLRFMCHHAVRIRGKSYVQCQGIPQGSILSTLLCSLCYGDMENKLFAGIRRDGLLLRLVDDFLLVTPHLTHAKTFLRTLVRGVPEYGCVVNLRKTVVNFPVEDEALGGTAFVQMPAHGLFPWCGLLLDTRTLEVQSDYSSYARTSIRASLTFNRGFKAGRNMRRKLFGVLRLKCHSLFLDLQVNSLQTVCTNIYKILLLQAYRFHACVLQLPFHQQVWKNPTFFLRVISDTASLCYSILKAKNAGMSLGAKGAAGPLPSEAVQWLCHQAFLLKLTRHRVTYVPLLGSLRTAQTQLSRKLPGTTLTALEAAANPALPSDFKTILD

For experiment [3], the species on record is Homo sapiens. Nature of the experiment: Binding affinity to human telomeric DNA sequence assessed as stabilization of G-quadruplex at 1 uM by thermal denaturation. Put shortly:
as §1

For experiment [4], the target named is DNA polymerase I, thermostable (Thermus aquaticus, UniProt P19821). Nature of the experiment: Inhibition of Taq polymerase. Put shortly: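 PCR with 2.5 ng pBR322 template and primers Tup/Tdown (0.5 µM) amplifying plasmid bases 906-1064. Compounds tested from 20 nM to 40 µM. Run 25 cycles of 94 °C, 65 °C and 72 °C (30 s each). Products resolved on 2% agarose in TBE and stained with ethidium bromide.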
Sequence of DNA polymerase I, thermostable (P19821 whole entry): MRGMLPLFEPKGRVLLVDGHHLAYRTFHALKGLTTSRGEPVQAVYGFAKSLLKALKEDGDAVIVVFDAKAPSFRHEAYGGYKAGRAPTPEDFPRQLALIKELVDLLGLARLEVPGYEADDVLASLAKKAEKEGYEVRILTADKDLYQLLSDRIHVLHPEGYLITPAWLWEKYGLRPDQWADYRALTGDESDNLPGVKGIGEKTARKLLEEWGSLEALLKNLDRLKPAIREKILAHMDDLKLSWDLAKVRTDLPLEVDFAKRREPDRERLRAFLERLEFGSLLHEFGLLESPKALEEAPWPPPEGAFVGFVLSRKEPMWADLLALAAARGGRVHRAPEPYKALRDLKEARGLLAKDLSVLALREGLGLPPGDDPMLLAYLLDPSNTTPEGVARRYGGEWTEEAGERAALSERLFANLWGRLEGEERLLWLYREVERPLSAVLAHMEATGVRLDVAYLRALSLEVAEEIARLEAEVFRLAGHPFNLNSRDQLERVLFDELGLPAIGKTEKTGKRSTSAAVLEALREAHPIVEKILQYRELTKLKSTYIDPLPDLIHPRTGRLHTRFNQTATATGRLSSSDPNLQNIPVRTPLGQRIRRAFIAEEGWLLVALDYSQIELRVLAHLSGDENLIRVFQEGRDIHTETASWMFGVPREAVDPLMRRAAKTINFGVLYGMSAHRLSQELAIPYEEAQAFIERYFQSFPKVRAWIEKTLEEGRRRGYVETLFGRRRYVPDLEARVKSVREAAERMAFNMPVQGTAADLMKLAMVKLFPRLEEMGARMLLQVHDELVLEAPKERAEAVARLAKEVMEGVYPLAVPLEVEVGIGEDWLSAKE

Structures are written as SMILES.

As for `N[C@@H](CO)C(=O)NCCNC(=O)c1ccc2c(c1)C(=O)c1cc(C(=O)NCCNC(=O)[C@@H](N)CO)ccc1C2=O`, the ΔTm amounted to 2.1 °C in experiment [1] and 0.3 °C in experiment [3]. The EC50 in experiment [2] and in experiment [4] was more than 40 µM in each case.
As to `N=C(N)NCCC[C@H](N)C(=O)NCCC(=O)Nc1ccc2c(c1)C(=O)c1cc(NC(=O)CCNC(=O)[C@@H](N)CCCNC(=N)N)ccc1C2=O`, the ΔTm in experiment [1] was 13.3 °C; in experiment [3], 0.6 °C.
For the molecule `CC[C@H](C)[C@H](N)C(=O)NCCNC(=O)c1ccc2c(c1)C(=O)c1cc(C(=O)NCCNC(=O)[C@@H](N)[C@@H](C)CC)ccc1C2=O`, the ΔTm was 3 °C in experiment [1] and 0.4 °C in experiment [3]. Also, the half-maximal effective concentration (EC50) in experiment [2] and in experiment [4] was more than 40 µM throughout.
`C[C@H](N)C(=O)NCCC(=O)Nc1ccc2c(c1)C(=O)c1ccc(NC(=O)CCNC(=O)[C@H](C)N)cc1C2=O`: the ΔTm in experiment [1] was found to be 8.2 °C; in experiment [3], 0.2 °C. Besides, the EC50 in experiment [2] and in experiment [4] was more than 40 µM throughout.
Regarding `NC(N)=NCCC[C@H](N)C(=O)NCCNC(=O)c1ccc2c(c1)C(=O)c1cc(C(=O)NCCNC(=O)[C@@H](N)CCCN=C(N)N)ccc1C2=O`, the values for the EC50 in experiment [2] and in experiment [4] were 1.2 µM and 10 µM, respectively.
As to `C[C@H](N)C(=O)NCCNC(=O)c1ccc2c(c1)C(=O)c1cc(C(=O)NCCNC(=O)[C@H](C)N)ccc1C2=O`, the shift in melting temperature (ΔTm) was found to be 3.9 °C in experiment [1] and 0.5 °C in experiment [3]. In addition, the EC50 in experiment [2] and in experiment [4] was more than 40 µM in each case.
`CC(C)[C@H](N)C(=O)NCC(=O)Nc1ccc2c(c1)C(=O)c1ccc(NC(=O)CNC(=O)[C@@H](N)C(C)C)cc1C2=O`: the ΔTm is 6 °C in experiment [1] and 0.5 °C in experiment [3]. Also, the EC50 in experiment [2] and in experiment [4] was more than 40 µM each time.
Consider `NCC(=O)NCCNC(=O)c1ccc2c(c1)C(=O)c1ccc(C(=O)NCCNC(=O)CN)cc1C2=O`, for which the ΔTm in experiment [1] turned out to be 2.9 °C; in experiment [3] it was 0.3 °C. The EC50 in experiment [2] and in experiment [4] was more than 40 µM in each case.
Turning to `CC[C@H](C)[C@H](N)C(=O)NCCC(=O)Nc1ccc2c(c1)C(=O)c1cc(NC(=O)CCNC(=O)[C@@H](N)[C@@H](C)CC)ccc1C2=O`, the figures for the ΔTm in experiment [1] and in experiment [3] were 2.8 °C and 0.2 °C, respectively. Besides, the 50% effective concentration (EC50) in experiment [2] and in experiment [4] was more than 40 µM in each case.
With `NC(N)=NCCC[C@H](N)C(=O)NCCC(=O)Nc1ccc2c(c1)C(=O)c1cc(NC(=O)CCNC(=O)[C@@H](N)CCCN=C(N)N)ccc1C2=O`, the EC50 in experiment [2] and in experiment [4] was 4 µM each time.
As for `C[C@H](N)C(=O)NCCNC(=O)c1ccc2c(c1)C(=O)c1ccc(C(=O)NCCNC(=O)[C@H](C)N)cc1C2=O`, the ΔTm in experiment [1] worked out at 4.4 °C; in experiment [3], 0.4 °C. In addition, the EC50 in experiment [2] and in experiment [4] was more than 40 µM each time.
As for `C[C@@H](O)[C@H](N)C(=O)NCCNC(=O)c1ccc2c(c1)C(=O)c1ccc(C(=O)NCCNC(=O)[C@@H](N)[C@@H](C)O)cc1C2=O`, the values for the ΔTm in experiment [1] and in experiment [3] were 1.9 °C and 0.4 °C, respectively. Besides, the EC50 in experiment [2] and in experiment [4] was more than 40 µM each time.
As for `N[C@@H](Cc1ccccc1)C(=O)NCC(=O)Nc1ccc2c(c1)C(=O)c1ccc(NC(=O)CNC(=O)[C@@H](N)Cc3ccccc3)cc1C2=O`, the ΔTm in experiment [1] was found to be 0.6 °C; in experiment [3], 0.5 °C. The EC50 in experiment [2] and in experiment [4] was more than 40 µM each time.
As to `NC(N)=NCCC[C@H](N)C(=O)NCC(=O)Nc1ccc2c(c1)C(=O)c1ccc(NC(=O)CNC(=O)[C@@H](N)CCCN=C(N)N)cc1C2=O`, the EC50 in experiment [2] was found to be 0.8 µM; in experiment [4] it was 10 µM.
As for `NC(N)=NCCC[C@H](N)C(=O)NCCC(=O)Nc1ccc2c(c1)C(=O)c1ccc(NC(=O)CCNC(=O)[C@@H](N)CCCN=C(N)N)cc1C2=O`, the results for the EC50 in experiment [2] and in experiment [4] were 0.8 µM and 10 µM, respectively.
